# Assays:
# [1] = molecular target: 5-hydroxytryptamine receptor 2A (Rattus norvegicus) (UniProt P14842); assay: Displacement of [3H]ketanserin from 5HT2A receptor in rat cortex membrane at 10^-6 M by radioligand binding assay; assay type: cell membranes
# Method in brief: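 Single-point screen at 1 µM, reported as % inhibition of [3H]-ketanserin (88.0 Ci/mmol) binding. Non-specific binding was defined with 1 µM methysergide. Compounds inhibiting at least 85% went on to full competition.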
# [2] = molecular target: 5-hydroxytryptamine receptor 7 (Homo sapiens, UniProt P34969); assay: Displacement of [3H]-5-CT from human 5-HT7b receptor expressed in HEK293 cells by radioligand binding assay; assay type: cell-based
# Method in brief: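 Membranes from HEK-293 cells stably expressing human 5-HT7b receptor, with [3H]-5-CT (93.0 Ci/mmol) as radioligand. Full competition used 7–9 concentrations of test compound, each run in triplicate. Ki was derived from the inhibition.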
# [3] = molecular target: T1, 5-hydroxytryptamine receptor 1A (Rattus norvegicus) (UniProt P19327); assay: Displacement of [3H]8-OH-DPAT from 5HT1A receptor in rat hippocampal membrane at 10^-6 M by radioligand binding assay; assay type: cell membranes; conditions: Hippocampus
# T1 sequence (whole entry): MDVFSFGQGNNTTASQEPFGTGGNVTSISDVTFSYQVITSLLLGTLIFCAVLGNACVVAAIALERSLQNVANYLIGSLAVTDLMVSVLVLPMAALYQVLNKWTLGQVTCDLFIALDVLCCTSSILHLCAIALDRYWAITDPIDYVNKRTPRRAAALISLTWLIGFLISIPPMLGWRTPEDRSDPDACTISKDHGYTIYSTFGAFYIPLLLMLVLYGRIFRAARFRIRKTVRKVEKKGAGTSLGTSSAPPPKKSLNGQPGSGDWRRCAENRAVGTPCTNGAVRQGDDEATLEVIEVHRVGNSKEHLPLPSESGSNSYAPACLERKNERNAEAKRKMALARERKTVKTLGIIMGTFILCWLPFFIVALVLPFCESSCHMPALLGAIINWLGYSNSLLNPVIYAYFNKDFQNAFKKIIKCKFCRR
# Method in brief: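 Single-point screen at 1 µM on rat hippocampal membranes, reported as % inhibition of [3H]-8-OH-DPAT (170 Ci/mmol) binding. Non-specific binding was defined with 10 µM 5-HT. Compounds inhibiting at least 85% went on to full competition.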
# [4] = molecular target: T2, 5-hydroxytryptamine receptor 1A (Rattus norvegicus, UniProt P19327); assay: Displacement of [3H]8-OH-DPAT from 5HT1A receptor in rat hippocampal membrane by radioligand binding assay; assay type: cell membranes, Hippocampus
# T2 sequence (P19327 whole entry): T1 sequence (whole entry)
# Method in brief: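 Rat hippocampal membranes were incubated with [3H]-8-OH-DPAT (170 Ci/mmol), with 10 µM 5-HT for non-specific binding. Competition used 7–9 test concentrations, each in triplicate, to give Ki. Values are means of three experiments run in triplicate.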
# Chain of 5-hydroxytryptamine receptor 2A (Rattus norvegicus) (P14842 whole entry): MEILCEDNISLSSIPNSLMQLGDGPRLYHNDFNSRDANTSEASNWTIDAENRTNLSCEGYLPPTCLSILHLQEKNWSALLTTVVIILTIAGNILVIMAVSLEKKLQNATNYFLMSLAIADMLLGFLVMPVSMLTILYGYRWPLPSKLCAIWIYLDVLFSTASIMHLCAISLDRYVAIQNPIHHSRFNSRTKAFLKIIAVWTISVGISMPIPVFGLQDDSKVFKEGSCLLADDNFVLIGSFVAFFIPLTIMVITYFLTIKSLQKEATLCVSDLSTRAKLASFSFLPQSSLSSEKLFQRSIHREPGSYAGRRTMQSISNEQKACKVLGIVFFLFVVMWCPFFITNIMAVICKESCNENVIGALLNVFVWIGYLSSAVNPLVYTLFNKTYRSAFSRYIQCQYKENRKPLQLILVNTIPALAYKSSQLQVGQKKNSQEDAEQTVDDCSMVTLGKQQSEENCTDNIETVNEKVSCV
# Chain of 5-hydroxytryptamine receptor 7 (P34969 whole entry): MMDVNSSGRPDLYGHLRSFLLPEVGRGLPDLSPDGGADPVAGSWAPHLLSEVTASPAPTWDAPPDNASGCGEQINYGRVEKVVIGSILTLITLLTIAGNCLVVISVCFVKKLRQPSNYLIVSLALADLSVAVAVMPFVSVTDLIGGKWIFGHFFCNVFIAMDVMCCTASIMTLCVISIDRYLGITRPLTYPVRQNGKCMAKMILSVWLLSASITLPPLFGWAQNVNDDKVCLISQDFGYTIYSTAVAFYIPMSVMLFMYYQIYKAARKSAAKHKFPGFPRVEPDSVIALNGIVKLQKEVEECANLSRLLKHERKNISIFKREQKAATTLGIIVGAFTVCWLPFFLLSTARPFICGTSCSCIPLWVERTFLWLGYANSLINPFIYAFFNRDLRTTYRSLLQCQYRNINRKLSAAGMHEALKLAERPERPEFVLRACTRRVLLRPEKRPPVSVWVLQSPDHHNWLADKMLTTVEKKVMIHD
Structure (SMILES),inhibition [1],Ki [2],inhibition [3],Ki [4]
O=c1c2cnc3ccccc3c2ncn1CCCCN1CCN(c2ccc(Cl)cc2)CC1,79%,328 nM,54%,
COc1ccc(N2CCN(CCCn3cnc4c(cnc5ccccc54)c3=O)CC2)cc1,23%,,0%,
COc1ccccc1N1CCN(CCCn2cnc3c(cnc4cc(C)ccc43)c2=O)CC1,18%,,92%,31 nM
Cc1ccccc1N1CCN(CCCn2cnc3c(cnc4ccccc43)c2=O)CC1,32%,,81%,
Cc1ccc2c(c1)ncc1c(=O)n(CCCCN3CCN(c4cccc(Cl)c4)CC3)cnc12,62%,,85%,172 nM
O=c1c2cnc3ccccc3c2ncn1CCN1CCN(c2ccccc2)CC1,26%,,66%,
O=c1c2cnc3ccccc3c2ncn1CCCN1CCN(c2ccc(F)cc2)CC1,73%,,85%,129 nM
O=c1c2cnc3ccccc3c2ncn1CCN1CCN(c2cccc(C(F)(F)F)c2)CC1,36%,,89%,160 nM
O=c1c2cnc3ccccc3c2ncn1CCCCN1CCN(c2cccc(C(F)(F)F)c2)CC1,61%,418 nM,89%,127 nM
Cc1ccc2c(c1)ncc1c(=O)n(CCN3CCN(c4cccc(C(F)(F)F)c4)CC3)cnc12,8%,,88%,241 nM
COc1ccccc1N1CCN(CCn2cnc3c(cnc4cc(C)ccc43)c2=O)CC1,19%,,96%,14 nM
O=c1c2cnc3ccccc3c2ncn1CCCCN1CCN(c2ccc(F)cc2)CC1,82%,404 nM,75%,
COc1ccccc1N1CCN(CCn2cnc3c(cnc4ccccc43)c2=O)CC1,36%,,93%,42 nM
Cc1ccc2ncc3c(=O)n(CCN4CCN(c5cccc(C(F)(F)F)c5)CC4)cnc3c2c1,8%,,82%,
COc1ccccc1N1CCN(CCCCn2cnc3c(cnc4ccccc43)c2=O)CC1,64%,276 nM,97%,6 nM
Cc1ccc2ncc3c(=O)n(CCCCN4CCN(c5ccccc5F)CC4)cnc3c2c1,34%,,94%,97 nM
O=c1c2cnc3ccccc3c2ncn1CCCCN1CCN(c2cccc(Cl)c2)CC1,84%,184 nM,96%,34 nM
COc1cccc(N2CCN(CCCCn3cnc4c(cnc5ccccc54)c3=O)CC2)c1,76%,484 nM,90%,31 nM
O=c1c2cnc3ccccc3c2ncn1CCCN1CCN(c2ccccc2Cl)CC1,41%,,87%,93 nM
Cc1ccccc1N1CCN(CCCCn2cnc3c(cnc4ccccc43)c2=O)CC1,82%,296 nM,96%,52 nM
Cc1ccc2c(c1)ncc1c(=O)n(CCCCN3CCN(c4ccc(F)cc4)CC3)cnc12,57%,,60%,
Cc1ccc2ncc3c(=O)n(CCCN4CCN(c5cccc(Cl)c5)CC4)cnc3c2c1,44%,,77%,
O=c1c2cnc3ccccc3c2ncn1CCN1CCN(c2ccc(-c3ncccn3)cc2)CC1,29%,,10%,
COc1ccccc1N1CCN(CCn2cnc3c(cnc4ccc(C)cc43)c2=O)CC1,11%,,88%,82 nM
Cc1ccccc1N1CCN(CCn2cnc3c(cnc4ccccc43)c2=O)CC1,34%,,84%,514 nM
O=c1c2cnc3ccccc3c2ncn1CCCN1CCN(c2cccc(Cl)c2)CC1,63%,,91%,80 nM
O=c1c2cnc3ccccc3c2ncn1CCCCN1CCN(c2ccccc2F)CC1,79%,739 nM,96%,63 nM
COc1ccccc1N1CCN(CCCCn2cnc3c(cnc4ccc(C)cc43)c2=O)CC1,48%,,99%,8 nM
COc1ccccc1N1CCN(CCCn2cnc3c(cnc4ccc(C)cc43)c2=O)CC1,5%,,93%,26 nM

# Other lines, results leading:
inhibition [1],Ki [2],inhibition [3],Ki [4],Structure (SMILES)
40%,,73%,,Cc1ccc2c(c1)ncc1c(=O)n(CCCN3CCN(c4cccc(Cl)c4)CC3)cnc12
27%,,92%,55 nM,O=c1c2cnc3ccccc3c2ncn1CCCN1CCN(c2ccccc2F)CC1
72%,153 nM,92%,17 nM,O=c1c2cnc3ccccc3c2ncn1CCCCN1CCN(c2ccccc2Cl)CC1
45%,,90%,83 nM,Cc1ccc2c(c1)ncc1c(=O)n(CCCCN3CCN(c4ccccc4F)CC3)cnc12
57%,,91%,67 nM,Cc1ccc2ncc3c(=O)n(CCCCN4CCN(c5cccc(Cl)c5)CC4)cnc3c2c1
44%,,85%,243 nM,O=c1c2cnc3ccccc3c2ncn1CCCN1CCN(c2cccc(C(F)(F)F)c2)CC1
9%,,9%,,COc1ccc(N2CCN(CCn3cnc4c(cnc5cc(C)ccc54)c3=O)CC2)cc1
66%,,95%,47 nM,O=c1c2cnc3ccccc3c2ncn1CCCN1CCN(c2ccccc2)CC1
56%,,72%,,Cc1ccc2ncc3c(=O)n(CCCCN4CCN(c5ccc(F)cc5)CC4)cnc3c2c1
4%,,11%,,O=c1c2cnc3ccccc3c2ncn1CCN1CCN(c2ccc(Cl)cc2)CC1
45%,,68%,,Cc1ccc2c(c1)ncc1c(=O)n(CCCN3CCN(c4ccc(F)cc4)CC3)cnc12
76%,612 nM,93%,28 nM,O=c1c2cnc3ccccc3c2ncn1CCCCN1CCN(c2ccccc2)CC1
28%,,86%,128 nM,Cc1ccc2ncc3c(=O)n(CCCN4CCN(c5ccccc5)CC4)cnc3c2c1
14%,,40%,,O=c1c2cnc3ccccc3c2ncn1CCN1CCN(c2ccc(F)cc2)CC1
28%,,6%,,COc1ccc(N2CCN(CCn3cnc4c(cnc5ccccc54)c3=O)CC2)cc1
43%,,99%,20 nM,COc1ccccc1N1CCN(CCCCn2cnc3c(cnc4cc(C)ccc43)c2=O)CC1
48%,> 10000 nM,11%,,COc1ccc(N2CCN(CCCCn3cnc4c(cnc5ccccc54)c3=O)CC2)cc1
25%,,47%,,O=c1c2cnc3ccccc3c2ncn1CCN1CCN(c2ccccc2F)CC1
4%,,5%,,COc1ccc(N2CCN(CCn3cnc4c(cnc5ccc(C)cc54)c3=O)CC2)cc1
26%,,89%,120 nM,COc1cccc(N2CCN(CCCn3cnc4c(cnc5ccccc54)c3=O)CC2)c1
44%,,86%,125 nM,Cc1ccc2c(c1)ncc1c(=O)n(CCCN3CCN(c4ccccc4)CC3)cnc12
67%,,42%,,O=c1c2cnc3ccccc3c2ncn1CCCN1CCN(c2ccc(Cl)cc2)CC1
39%,,67%,,Cc1ccc2ncc3c(=O)n(CCCN4CCN(c5ccc(F)cc5)CC4)cnc3c2c1
22%,,93%,55 nM,O=c1c2cnc3ccccc3c2ncn1CCN1CCN(c2cccc(Cl)c2)CC1
8%,,97%,20 nM,COc1ccccc1N1CCN(CCCn2cnc3c(cnc4ccccc43)c2=O)CC1
11%,,82%,,COc1cccc(N2CCN(CCn3cnc4c(cnc5ccccc54)c3=O)CC2)c1
17%,,90%,78 nM,O=c1c2cnc3ccccc3c2ncn1CCN1CCN(c2ccccc2Cl)CC1

# From ChEMBL document CHEMBL1811770, “Synthesis and structural investigation of some pyrimido[5,4-c]quinolin-4(3H)-one derivatives with a long-chain arylpiperazine moiety as potent 5-HT(1A/2A) and 5-HT(7) receptor ligands” (Eur J Med Chem, 2011)
